In the EternaBench riboswitch data:

System: MS2 coat protein
Assay: apparent Kd, MS2 coat protein; higher = weaker binding; RNA-MaP array; FMN 200 µM where present
How it was run: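 Stalled E. coli RNA polymerase transcribed each design on Illumina sequencing-chip clusters. The clusters were titrated with SNAP-549-labelled MS2 coat protein, starting at 0.7 or 1.5 nM and doubling up to 3 µM, first without ligand and then with constant ligand, in 100 mM Tris-HCl pH 7.5, 80 mM KCl, 4 mM MgCl2, BSA, DTT, yeast tRNA and Tween-20. Green signal was normalised to red-channel RNA signal and to the control-cluster median Fmax. The apparent Kd is the median of filtered binding-curve fits made for each cluster.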

[1] = designed as: ON switch for flavin mononucleotide, no ligand
[2] = ligand present: flavin mononucleotide, designed as: ON switch for flavin mononucleotide
[3] = designed as: OFF switch for flavin mononucleotide, no ligand
[4] = ligand present: flavin mononucleotide, designed as: OFF switch for flavin mononucleotide

AAUUCACAUGAGGAUCACCCAUGUAUUGCGAGCGCGAUUACGUAGGAUAUCCAUCAAAACAGAUAGGAGAAGGGCGUACUAUCU
apparent Kd [1]: 253 nM | apparent Kd [2]: 185 nM

AAUUCACAUGAGGAUCACCCAUGUCAGGAUAUGGUUUCACGUGUUUCUUUGCUUGAGGCCAGAAGGGACAGCUA
apparent Kd [3]: 71.8 nM | apparent Kd [4]: 94.4 nM

AAUUCACAUGAGGAUCACCCAUGUCAGGAUAUGGUUUCACGUUUUUCUUUUCUUGAGGCCAGAAGGGACAGCUA
apparent Kd [3]: 67.6 nM | apparent Kd [4]: 79.1 nM

AAUUCGUCAGGAUAUGCAUGUAGUUGCUACAUUUCGCCGUUGCAGAAGGGACAUGAGGAUCACCCAUGUAAGUC
apparent Kd [3]: 33.1 nM | apparent Kd [4]: 34.2 nM

AAUUGACACGUAGGAUAUCGCUCUUAUUUAACACGAGAAGGACGUACAUGAGGAUCACCCAUGUUAAAUGGUGUAGAUUAGUUG
apparent Kd [3]: 153 nM | apparent Kd [4]: 481 nM

AAUUGCCUAGGAUAUACUUGGGCCCGCUCAUACUCCAAUGGACAUGAGGAUCACCCAUGUAGAAGGAGGACCCA
apparent Kd [3]: 17.2 nM | apparent Kd [4]: 39.4 nM

AAUUUAAUACAUGAGGAUCACCCAUGUAAAUUAAUUAAGAUCAAGGAUAUCAGCUCGAUUAGAGCUGAGAAGGUGAUCACAUGU
apparent Kd [1]: 368 nM | apparent Kd [2]: 99.4 nM

AAUUUACAGCUAGGAUAUACAUGAGGAUCACCCAUGUAACGAUCGGAUCUUAUGAUCGUGUCCGUGUAGAAGGAGCAAAUAAGA
apparent Kd [3]: 6.97 nM | apparent Kd [4]: 7.4 nM

AAUUUGCACGCAGGAUAUCGAUAUAAAAGCUGACGAGAAGGGCGGUACAUGAGGAUCACCCAUGUGAACGCCGGGUGGUCUCGU
apparent Kd [3]: 6.55 nM | apparent Kd [4]: 9.34 nM

ACACAACAUGAGGAUCACCCAUGUUUUCGAUUCACAGGAUAUGGGACAUCCGGAGGGUGACCAGAAGGGUGACUCG
apparent Kd [1]: 29.9 nM | apparent Kd [2]: 18.8 nM

ACACAUGAGGAUCACCCAUGUAGCUGGCAUCUGCGCCAGCCACAGGAUAUACGGCAACACAAACCGUAGAAGGGUGAUAAACAC
apparent Kd [1]: 59.5 nM | apparent Kd [2]: 35.5 nM

ACACAUGAGGAUCACCCAUGUAGCUGGCGUCUGCACCAGCCACAGGAUAUACGGCAACACAAACCGUAGAAGGGUGAUAAACAC
apparent Kd [1]: 56.3 nM | apparent Kd [2]: 27.3 nM

ACAGGCUUCGAGAAGGACAUGAGGAUCACCCAUGUGCGUGUGAAGCAGCCGUGAGGCUGCAUCAUGUAGGAUAUCGGAGUCUGC
apparent Kd [3]: 73 nM | apparent Kd [4]: 557 nM

ACAGGUGCAGGAUAUACAUGAGGAUCACCCAUGUGAUUAGCAGUCCUCGGACUGCAAUGUAGAAGGGCACCUGU
apparent Kd [3]: 327 nM | apparent Kd [4]: 1120 nM

ACAGUUCUGCAAGGAUAUCGUUCUAGUUUAGUACGAGAAGGUGCUUUAGUUUUUUCUUUGUGUUGACAUGAGGAUCACCCAUGU
apparent Kd [3]: 23.4 nM | apparent Kd [4]: 15.2 nM

ACAUACAUUCGAGGAUAUCGGUGAACAAAUUAACGAGAAGGCGAUAUAAUGUUUAAUCUUAUAAACAUGAGGAUCACCCAUGUA
apparent Kd [1]: 68.5 nM | apparent Kd [2]: 28 nM

ACAUACAUUCGAGGAUAUCGGUGAUUAAUUUUACGAGAAGGCGAUAAAAGAUAUAAAAUUUUAGACAUGAGGAUCACCCAUGUA
apparent Kd [1]: 28.6 nM | apparent Kd [2]: 27.1 nM

ACAUACUUUCGAGGAUAUCGGUGAUAAAUUUUACGAGAAGGCGAUAAAAGAUAUAAUCUUAUAGACAUGAGGAUCACCCAUGUA
apparent Kd [1]: 30.5 nM | apparent Kd [2]: 27.3 nM

ACAUGAGACUAAGGAUAUGAUGUACCUAUAUGUGACAUGAGGAUCACCCAUGUGGUAAGUAUGACUCAGAAGGUAGAGAUAUGU
apparent Kd [1]: 222 nM | apparent Kd [2]: 77.3 nM

ACAUGAGGAUCACCCAUGUAGAAUGAAGAAGGUAGAUACUUGAGGCUCACCCAUGUACAUAGGACUAAGGAUAUUCUAAUAAUU
apparent Kd [1]: 25 nM | apparent Kd [2]: 22 nM

ACAUGAGGAUCACCCAUGUAUACAUAGGAUAUUGGUGAUCAGGGAUGUUUUACAGGAUAUGUCUGCGAGAAGGAUGCAAGUACA
apparent Kd [1]: 352 nM | apparent Kd [2]: 151 nM

ACAUGAGGAUCACCCAUGUAUUACAUGGUUAAGUUUAUUAACAGAAGGCGAAAUUACCACUUGAUCGAGGAUAUGUAUUCUAUU
apparent Kd [3]: 49.1 nM | apparent Kd [4]: 43.4 nM

ACAUGAGGAUCACCCAUGUUGAAUGAGGAUAUUUGACUGCGCAUGAGGUUCUCCCAUGUUCAACCGGAGAAGGUAUUAAUAAUU
apparent Kd [1]: 267 nM | apparent Kd [2]: 160 nM

ACAUGAUACAAGAAGGAUGUAUUUGAUUUGAUCAUAGGAUAUUGUUAUAUUGUUUACUCUAAUAACAUGAGGAUCACCCAUGUA
apparent Kd [1]: 7.04 nM | apparent Kd [2]: 6.95 nM

ACAUGAUAUGUAGGAUAUCACAUUAAUUGAUUAAUAUUUCUAUAUAGAAUUUGAGAAGGACAUUUACAUGAGGAUCACCCAUGU
apparent Kd [3]: 10.3 nM | apparent Kd [4]: 10.3 nM

ACAUGAUAUGUAGGAUAUCACAUUAAUUGUUUAAUAAUUGAAUUUAGGAUUUGAGAAGGACAUUUACAUGAGGAUCACCCAUGU
apparent Kd [3]: 16.9 nM | apparent Kd [4]: 12.7 nM

ACAUGCAUAGCGAUAUGAUCGAGAGAUCAUGUCGCUAAAUUUAGAAGGACAUGAGGAUCACCCAUGUAGGAUAUGGGAGCAUGA
apparent Kd [1]: 44.7 nM | apparent Kd [2]: 11.1 nM
